# TAAR1 antagonist = human TAAR1 antagonism; Q96RJ0; CHO RD-HGA16 TAAR1, Fluo-8 calcium fluorescence, antagonist; inhibition, % at 3 µM; 1.5% of 360,000 active;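 active = inhibition above a per-plate cutoff, the mean inhibition of test compounds on that plate plus 3 SD, cut at about 49% in these data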;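 also: 0% = DMSO plus EC80 beta-PEA response and 100% = DMSO alone without agonist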
# Target sequence (Q96RJ0 whole entry, looked up): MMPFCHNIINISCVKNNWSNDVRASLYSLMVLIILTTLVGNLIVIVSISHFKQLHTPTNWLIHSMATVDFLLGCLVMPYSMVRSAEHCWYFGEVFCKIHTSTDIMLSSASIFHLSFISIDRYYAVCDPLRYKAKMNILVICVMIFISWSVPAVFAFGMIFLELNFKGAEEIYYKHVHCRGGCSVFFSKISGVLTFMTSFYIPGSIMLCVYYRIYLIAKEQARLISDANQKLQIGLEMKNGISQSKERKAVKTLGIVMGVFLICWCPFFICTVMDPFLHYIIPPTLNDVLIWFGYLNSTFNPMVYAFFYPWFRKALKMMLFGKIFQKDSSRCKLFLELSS
#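 System: CHO RD-HGA16 cells bearing hTAAR1. Reagent: EC80 β-phenethylamine stimulus. Schedule: seeding 17-24 h prior, 75-min 37 °C, 30-min RT dye loading. Signal: Fluo-8 intracellular calcium dye fluorescence, real-time kinetic reads. Read-out: % inhibition from peak post-agonist over basal fluorescence ratio. Benchmarks: vehicle wells and EC80 agonist wells. Replicates: n of 1.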
# TAAR1 agonist = human TAAR1 agonism | 0.99% of 360,000 active | CHO RD-HGA16 TAAR1, Fluo-8 calcium fluorescence; vehicle wells 0%, saturating PEA agonist 100% | Q96RJ0 | activation, % at 3 µM | AID 624467;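 active = activation above the mean activation of all test compounds in the run plus 3 SD, cut at about 38% in these data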
#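 System: CHO-derived RD-HGA16 cells with stable Gα16 and human TAAR1. Times: 17-24 h plating, Fluo-8 75 min 37 °C, 30 min RT. Measured by: calcium-sensitive Fluo-8 signal, excitation 470-495, emission 515-575 nm. Read-out basis: % activation relative to PEA EC100 response. Control set: DMSO and PEA EC100. Repeats: no replicates (n 1).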
# OXTR agonist = agonists of human oxytocin receptor; P30559; CHO-OTR cells, Fluo-8 calcium fluorescence; normalized: DMSO 0%, oxytocin 100%; activation, % at 3 µM; 0.32% of 320,000 active; AID 2435;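 active = activation above the mean of all tested compounds plus 3 SD, cutoff set per screening run, cut at about 20% in these data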;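 also: peak over basal fluorescence ratio from a 100 s FLIPR kinetic read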
# Target sequence (P30559 whole entry, looked up): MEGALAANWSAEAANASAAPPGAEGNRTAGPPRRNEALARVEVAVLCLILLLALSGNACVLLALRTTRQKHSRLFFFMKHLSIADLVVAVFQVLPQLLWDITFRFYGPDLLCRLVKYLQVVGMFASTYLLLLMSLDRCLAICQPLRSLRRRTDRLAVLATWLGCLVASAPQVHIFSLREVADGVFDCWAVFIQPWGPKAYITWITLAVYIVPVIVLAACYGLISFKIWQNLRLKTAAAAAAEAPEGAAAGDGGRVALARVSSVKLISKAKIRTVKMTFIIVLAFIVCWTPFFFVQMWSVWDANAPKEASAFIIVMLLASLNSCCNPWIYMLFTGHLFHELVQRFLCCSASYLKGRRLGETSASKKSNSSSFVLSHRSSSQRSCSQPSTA
# V1R ag counter = V1a receptor agonism, counter-screen for OXTR agonists | 0.25% of 320,000 active | CHO-V1R cells, Fluo-8 calcium fluorescence, agonist mode; 0% DMSO, 100% 3 nM vasopressin | activation, % at 3 µM | P37288 | AID 2797;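 active = activation above the mean activation of all tested compounds plus 3 SD, per screening run, cut at about 20% in these data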;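 also: signal is peak over basal fluorescence ratio across a 100 second FLIPR read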
# OXTR potentiator = potentiates the human oxytocin receptor response; P30559; CHO-OTR cells, Fluo-8 calcium fluorescence, potentiator mode; 0% = oxytocin EC15, 100% = EC100; activation, % at 3 µM; 0.061% of 320,000 active;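 active = activation above that plate's cutoff, the mean activation of tested compounds plus 3 SD, cut at about 6.6% in these data, passing the limit was not always enough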;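 also: 100% uses oxytocin at 75 nM as the full agonist control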
#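 System: human OTR in CHO cells / Also added: sub-maximal oxytocin, roughly EC15 / Control set: EC15 oxytocin low, 75 nM oxytocin high / Schedule: 6 min compound pre-incubation at room temperature, 100 s kinetic read / Compound: single-point 3.0 µM / Replication: singlicate / Technique: Fluo-8 calcium dye fluorescence / Read-out basis: % activation of max/min ratio relative to oxytocin controls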
# nonsel antag count = nonselective antagonist in TAAR1 antagonist counter-screen; 77% of 2,400 active; shares compounds with TAAR1 antagonist; inhibition, % at 3 µM; counterscreen cell line, calcium fluorescence, antagonist mode; in the data active = inhibition above about 22%;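 also: CHO-Ga16 host cells stimulated with ATP at an EC80 level; 0% = agonist EC80 plus vehicle and 100% = vehicle without agonist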
# TAAR1 ant conf = confirmation of human TAAR1 antagonists. shares compounds with TAAR1 antagonist. TAAR1-expressing cells, fluorescence antagonist read-out. inhibition, % at 3 µM. 40% of 2,400 active. AID 651785; in the data active = inhibition above about 49%;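 also: CHO-Ga16 host cells challenged with agonist PEA near its EC80; 0% = agonist at EC80 plus vehicle and 100% = vehicle with no agonist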
# Ga16 ag counter = nonselective Ga16 agonist in TAAR1 antagonist counter-screen. activation, % at 3 µM. shares compounds with TAAR1 antagonist. Ga16-expressing cells, calcium fluorescence, agonist counterscreen. 18% of 2,400 active; in the data active = activation above about 12%;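 also: 0% = vehicle wells and 100% = saturating stimulus response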
# TAAR1 ag counter = TAAR1 agonism, antagonist counter-screen | shares compounds with TAAR1 antagonist | hTAAR1 cell line, fluorescence activation, agonist mode | activation, % at 3 µM | 2% of 2,400 active | AID 651955; in the data active = activation above about 37%;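 also: CHO cells stably expressing TAAR1 with calcium dye readout; 0% = DMSO vehicle and 100% = full agonist response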
# The depositor's hits bear a star; . = not tested or not shown. Hits are enriched below; roughly 2.3% of the tested compounds scored in any of these assays.
SMILES,TAAR1 antagonist,TAAR1 agonist,OXTR agonist,V1R ag counter,OXTR potentiator,nonsel antag count,TAAR1 ant conf,Ga16 ag counter,TAAR1 ag counter
Cc1ccc(C(=O)NC2CCCc3ccccc32)cc1[N+](=O)[O-] (centres undefined),-18,-1,-1,-1,-7,.,.,.,.
O=C(N/N=C/c1cn(-c2cccs2)nc1-c1ccccc1)c1ccccc1O,75*,11,3,4,-7,55*,60*,13*,10
Clc1cccc(CNc2ccn3nc(-c4ccc(OCCN5CCOCC5)cc4)cc3n2)c1,69*,33,.,.,.,44*,71*,23*,23
Cc1nn(-c2ccccc2)c(C)c1C(=O)OCC(=O)N1c2ccccc2NC(=O)C1(C)C,71*,19,-2,1,-21,40*,53*,9,9
NC(=O)c1nsc(C(=O)N(Cc2ccco2)C(C(=O)NC2CCCC2)c2ccc(O)cc2)c1N (centres undefined),53*,9,.,.,.,22*,45,7,7
Cc1ccc(Cl)c2c1NC(=O)C2=O,7,5,1,0,3,.,.,.,.
COc1ccccc1N1CCN(c2nc3ccccc3nc2C(C#N)C(=O)OC(C)C)CC1 (centres undefined),73*,2,-1,-1,-10,10,48,2,4
O=C(CCNC(=O)c1ccccc1)NNC(=O)c1ccc(F)cc1,-12,7,2,0,-6,.,.,.,.
COc1ccc(S(=O)(=O)Cc2ccc(C(=O)N3CCN(c4ccc(Cl)cc4)CC3)o2)cc1,72*,5,8,10,-9,33*,36,9,7
O=C(CN(c1ccccc1)S(=O)(=O)c1ccccc1)NCCSc1nc2ccccc2s1,71*,14,-1,0,-4,36*,62*,8,6
Cc1cc(=O)oc2c3c(cc(OCC(=O)NCc4ccccc4)c12)OC(C)(C)CC3,68*,3,-1,0,0,24*,34,2,0
CC(=O)Nc1ccc(Nc2nc(-c3ccccc3)nc3ccccc23)cc1,59*,21,5,0,-10,34*,56*,8,6
CCCc1nc2ccccc2c(C(=O)OCC(=O)Nc2ccc(S(=O)(=O)N3CCOCC3)cc2)c1CC,22,12,1,2,-2,.,.,.,.
CCOC(=O)C1=C(C)Nc2ccccc2N=C1NC(=O)c1oc2ccccc2c1COC,70*,14,-2,0,-5,30*,46,6,7
O=C(O)c1ccccc1-c1csc(-c2ccccc2)n1,-5,10,0,0,-4,.,.,.,.
COc1ccc(N2CCN(C(=O)c3cc(-c4cc(OC)ccc4OC)nc4ccccc34)CC2)cc1,60*,10,-1,0,-9,27*,49*,11,15
COc1ccc(SCC(=O)c2cc(C)c(OC(=S)N(C)C)c(C)c2)cc1,74*,8,1,1,-15,31*,46,4,5
COc1ccc(NC(=O)N(Cc2cc3ccc(OC)cc3[nH]c2=O)CC2CCCO2)cc1 (centres undefined),10,15,-2,-1,-17,.,.,.,.
Cc1ccc2c(c1)N(C(=O)CCC(=O)NCc1cccc(Br)c1)CC(C)O2 (centres undefined),3,-1,-3,0,-2,.,.,.,.
COc1ccc(CNC(=O)C(c2cccs2)N(Cc2ccco2)C(=O)Cc2cccs2)cc1 (centres undefined),67*,18,2,5,-8,30*,47,9,8
CC(C)CN1C2CCCC1CC(NC(=O)c1ccc([N+](=O)[O-])cc1)C2 (centres undefined),-13,0,1,0,-11,.,.,.,.
CC(C(=O)NCC1CCCO1)c1ccc([N+](=O)[O-])cc1 (centres undefined),3,11,0,1,-9,.,.,.,.
CN(Cc1cccs1)C(=O)CN1CCN(S(=O)(=O)c2ccc3c(c2)OCCCO3)CC1,-8,-2,.,.,.,.,.,.,.
Cc1cc(C)c(S(=O)(=O)NCc2csc(C)n2)c(C)c1,-4,4,.,.,.,.,.,.,.
OC(c1cc(-c2cccc(Cl)c2)nc2ccccc12)C1CCCCN1 (centres undefined),44,29,.,.,.,.,.,.,.
SMILES,TAAR1 antagonist,TAAR1 agonist,OXTR agonist,V1R ag counter,OXTR potentiator,nonsel antag count,TAAR1 ant conf,Ga16 ag counter,TAAR1 ag counter
Cc1ccc(/C=N\NC(=O)CNC(=O)C23CC4CC(CC(C4)C2)C3)o1,-5,0,-1,-1,-7,.,.,.,.
CCCCN1C(=O)C(CC(=O)NCc2cccc3ccccc23)CC(C(=O)N2CCCCCC2)=C1C (centres undefined),-12,1,.,.,.,.,.,.,.
COc1cc(OC)cc(C(=O)Nc2ccc(-c3nc4ccccc4o3)cc2)c1,64*,14,-1,2,-9,26*,31,2,-1
O=C1NC[C@@H](CCCCN2C[C@H](Cc3ccccc3)N(CCC3CCCCC3)C(=O)C2=O)N(CC2CCCCC2)C1=O,-35,7,.,.,.,.,.,.,.
CN1CCN(c2ncnc3c2c(-c2ccccc2)cn3-c2ccc(F)cc2)CC1,60*,10,2,0,-9,11,53*,9,28
COc1ccc(CNC(=O)C2CCN(c3nc(-c4ccccc4)nc4c3CCC4)CC2)cc1,-18,2,-1,2,-8,.,.,.,.
CCN(CC)S(=O)(=O)c1ccc(N2CCOCC2)c(NC(=O)c2c3c(nc4ccccc24)CCC3)c1,56*,13,-2,3,-4,18,36,7,7
C=CC[C@@H](CC(=O)NCCO)C(=O)NC[C@H](OC(=O)[C@@H](CC=C)Cc1ccc(F)cc1)c1ccccc1,78*,31,1,2,-5,32*,63*,13*,15
CC(=O)c1ccc(N2C(=O)CC(N3CCN(S(=O)(=O)c4ccc(C)c(C)c4)CC3)C2=O)cc1 (centres undefined),-10,-2,0,0,-2,.,.,.,.
CCOc1ccc(C(C)=O)cc1COC(=O)c1cc([N+](=O)[O-])ccc1N1CCOCC1,-16,1,-2,-2,-10,.,.,.,.
CN(CC(=O)Nc1ccc(Cl)c(C(F)(F)F)c1)C(=O)c1cc(-c2ccncc2)nc2ccccc12,50*,9,0,-1,-5,33*,53*,10,10

# Compound activity as filed in PubChem BioAssay.
